Mdm2 MdmX PPI – inhibitors of human Mdm2-MdmX association, primary screen, cell-based, luminescence, split luciferase, SaOS-2, uHTS; Protein Mdm4 (Homo sapiens) + E3 ubiquitin-protein ligase Mdm2 (Homo sapiens), …; SaOS-2 split-luciferase Mdm2/MdmX complementation; inhibition, % at 8 µM; 330,000 compounds, 3% hits; AID 485346, 2010;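 active = inhibition of at least 50% at 8 µM in the primary screen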
Target sequence (O15151 whole entry, looked up): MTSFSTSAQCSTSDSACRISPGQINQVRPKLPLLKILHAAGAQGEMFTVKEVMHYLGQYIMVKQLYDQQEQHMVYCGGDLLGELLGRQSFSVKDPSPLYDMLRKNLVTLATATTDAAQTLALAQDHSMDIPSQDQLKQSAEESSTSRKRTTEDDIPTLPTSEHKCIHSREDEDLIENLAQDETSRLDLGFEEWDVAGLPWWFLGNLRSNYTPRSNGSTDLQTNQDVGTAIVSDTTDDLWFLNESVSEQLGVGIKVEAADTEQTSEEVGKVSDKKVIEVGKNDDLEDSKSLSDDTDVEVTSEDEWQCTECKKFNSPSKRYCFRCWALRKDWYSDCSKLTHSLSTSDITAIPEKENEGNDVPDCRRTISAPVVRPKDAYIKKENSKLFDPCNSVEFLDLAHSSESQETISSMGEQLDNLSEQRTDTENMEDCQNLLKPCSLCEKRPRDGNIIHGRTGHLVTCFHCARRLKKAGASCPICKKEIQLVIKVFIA
Target sequence (Q00987 whole entry, looked up): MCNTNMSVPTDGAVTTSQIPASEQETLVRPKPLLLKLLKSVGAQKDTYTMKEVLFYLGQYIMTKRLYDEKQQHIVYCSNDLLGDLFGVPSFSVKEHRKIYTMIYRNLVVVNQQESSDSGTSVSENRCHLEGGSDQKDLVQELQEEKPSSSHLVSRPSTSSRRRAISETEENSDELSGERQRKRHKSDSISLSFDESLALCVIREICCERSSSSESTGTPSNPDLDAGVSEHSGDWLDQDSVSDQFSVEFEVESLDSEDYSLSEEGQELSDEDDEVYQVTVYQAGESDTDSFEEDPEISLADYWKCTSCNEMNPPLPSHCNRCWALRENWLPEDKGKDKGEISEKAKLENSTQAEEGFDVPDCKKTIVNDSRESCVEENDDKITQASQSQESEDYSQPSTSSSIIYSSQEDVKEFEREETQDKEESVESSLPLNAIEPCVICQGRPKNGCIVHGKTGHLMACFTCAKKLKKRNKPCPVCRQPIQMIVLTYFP
SKKanGAS inh – S. pyogenes SKKanGAS growth inhibitors in kanamycin, primary screen, streptokinase expression inhibitor project, SKKanGAS strain, BacTiter-Glo luminescence; 300,000 compounds, 1.3% hits; inhibition, % at 7.5 µM; 6 h; AID 1662, 2009;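 active = mean replicate score, as percent of positive control median, at least 50; inconclusive = mean below 50 but one replicate at or above 50; inactive = mean and every replicate below 50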;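 note: strain carries kanamycin resistance gene driven by streptokinase promoter and grows in 40 µg/ml kanamycin; loss of luminescence reflects streptokinase promoter inhibition or plain growth inhibition; 0% = median of DMSO wells and 100% = positive control at its reference dose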
Calb FLC – C. albicans growth inhibition with fluconazole, primary screen, CaCi-2 strain, Alamar Blue fluorescence. C. albicans CaCi-2 (fluconazole-resistant clinical isolate) + fluconazole, 48 h. growth inhibition, % (no concentration beside the values). 300,000 compounds, 0.57% hits. AID 1979, 2009;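 active = growth inhibition above about 58% in most replicates, limit read from the data, passing the limit was not always enough; inconclusive = exactly half the replicates above a set limit; inactive = most replicates below a set limit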;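 note: all wells also contain fluconazole at 8 µg/ml as a sub-toxic cotreatment; 0% = median of DMSO wells and 100% = median of geldanamycin control wells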
CSC inhib – cancer stem cell viability inhibitors, primary screen, luminescence | cancer stem cell-like cells viability | inhibition, % at 7.5 µM | 300,000 compounds, 1.1% hits; in the data active = inhibition above about 75%; inconclusive = no clear call, values can overlap the other calls; tested in HMLE shEcad cells
Beta cell apopt – inhibitors of cytokine-induced beta cell apoptosis, primary screen, luminescence; INS-1E cytokine-induced death, ATP luminescence, 48 h; percent of positive-control rescue, neutral wells zero; protection from apoptosis, % (no concentration beside the values); 300,000 compounds, 0.8% hits; AID 435005, 2010;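 active = Every replicate reaches about 75%, or at least half do and their mean reaches it too, limit read from the data; inconclusive = At least half of replicates reach the limit but their mean does not; inactive = Under half of replicates reach the limit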;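 note: 0% = cytokine-treated negative control wells and 100% = positive control rescue; higher means more ATP so stronger rescue from cytokine killing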
T cruzi inh – inhibitors of intracellular T. cruzi growth, primary screen, luminescence, NIH3T3 host cells | T. cruzi beta-gal in NIH3T3, 90 h | inhibition, % (no concentration beside the values) | 300,000 compounds, 1.4% hits | AID 1885, 2009;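 active = mean inhibition across valid replicates above about 55%, limit read from the data; inconclusive = mean below that limit but half or more replicates reach it; inactive = mean below it, under half of replicates reach it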;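 note: signal also drops with host cell toxicity which is not excluded here; 0% = plate median of DMSO wells and 100% = zero luminescence signal; higher percent means less beta-gal luminescence so fewer parasites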
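Incubation – ≥90 h infection period, 3 h prior cell attachment · System – NIH/3T3 fibroblasts plus reporter T. cruzi · Doses – compound pinned at 50 nL/well, DMSO · Read-out basis – percent inhibition of parasite-derived β-gal signal · Signal – luminescent β-galactosidase signal after 60 min lysis · Also added – 5000 T. cruzi trypomastigotes/well · Medium – Low-serum DMEM with 2% FBS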
Mdm2 MdmX conf – Mdm2-MdmX complex disruptors, retested hits, confirmation, luminescence, single concentration. shares compounds with Mdm2 MdmX PPI. 10,000 compounds, 55% hits. Mdm2-MdmX binding, luminescent assay. inhibition, % at 8 µM; in the data active = inhibition above about 40%
FLuc counter – full-length luciferase signal inhibition, confirmation, counter-screen for Mdm2/MdmX interaction inhibitor project, cell-based, single concentration, SaOS-2. 6,200 compounds, 77% hits. SaOS-2 full-length luciferase counterscreen, luminescence. shares compounds with Mdm2 MdmX PPI. inhibition, % at 8 µM. AID 504607, 2011;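 active = mean inhibition at 8 µM reaching about 37%, which flags the compound as non-specific, limit read from the data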;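 note: p53-null SaOS-2 cells with luciferase driven by a doxycycline-inducible promoter; compound on cells about two nights before reading with doxycycline added after day one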
Numbers without * were called inactive; ? = inconclusive; · = no result shown. Most compounds without a hit are left out; they make up all but 5.7% or so of the library.

SMILES	Mdm2 MdmX PPI	SKKanGAS inh	Calb FLC	CSC inhib	Beta cell apopt	T cruzi inh	Mdm2 MdmX conf	others
O=C(NC1c2ccccc2-c2ccccc21)N1CCOCC1	50*	-5	-3	-8	0	3	15
COc1ccc(CN2CC(=O)N3[C@H]4c5ccccc5OC[C@@H]4[C@H](c4ccccc4)[C@]3(C)C2=O)cc1	-2	·	·	4	5	·	·
O=C(O)CC(CC(=O)Nc1ccc(-n2ccc(C(F)(F)F)n2)cc1)c1ccccc1 (stereo unspecified)	11	19	-2	-8	-11	-8	·
CN(CC(=O)N1CCN(Cc2ccccc2)CC1)C(=O)Cc1ccc(Cl)c(Cl)c1	21	·	·	-34	-16	·	·
Cc1nn(-c2ccc(F)cc2)c2nc(N)c(C#N)c(-c3ccc(O)c(O)c3)c12	61*	39	-13	31	-2	59*	29
Cc1ccc(-n2c3nc(=O)[nH]c(=O)c-3cc3cc([N+](=O)[O-])ccc32)cc1	58*	-1	-2	8	8	6	46*	FLuc counter=38*
COc1ccc(/C=C2\SC(=O)N(CC(=O)NCCCn3ccnc3)C2=O)cc1	20	11	7	16	-1	-7	·
Cc1ccc(Sc2cnccc2C#N)cc1	8	5	3	-9	-7	10	·
O=C(CN1C(=O)c2ccccc2S1(=O)=O)c1ccc(OC(F)F)cc1	50*	-10	6	12	-3	-12	72*	FLuc counter=76*
O=C(CCCCCCC(=O)Nc1ccccc1)NO	50*	2	-11	106*	-4	-11	34
CCOC(=O)c1sc(=S)n(C)c1NC(=O)c1ccc(OC)cc1	21	-3	17	-12	-2	6	·
CNc1nc(Nc2ccc(Br)cc2)nc(N)c1[N+](=O)[O-]	67*	32	-3	1	-3	-2	-20
COC1=C(c2ccccc2)C(=O)c2ccccc2C1=O	-13	·	·	-3	13	-27	·
CCOC(=O)c1sc(NC(=O)c2cc(-c3ccccc3C)nc3ccccc23)c(C#N)c1C	97*	51*	?	89*	39	4	92*	FLuc counter=32
Cc1cc(C(=O)NC(C)CCc2ccccc2)ccc1[N+](=O)[O-] (stereo unspecified)	13	-4	-43	-15	5	0	·
CN(Cc1cccs1)C(=O)CNC(=O)c1ccco1	5	-1	-14	·	-3	-19	·
CC(=O)NC(Cc1c[nH]c2ccccc12)C(=O)N1CCN(S(=O)(=O)c2ccccc2)CC1 (stereo unspecified)	1	·	·	-20	-1	·	·
CCOc1ccc2nc(N(CCN(C)C)C(=O)/C=C/c3cccs3)sc2c1	65*	-2	2	6	-2	22	31
Cn1c(=O)[nH]c(=O)c2c1nc(N1CCCCC1)n2CCSc1ncccn1	4	4	2	-3	-5	-9	·
COc1ccc(-c2cc(C(=O)N(C)Cc3cccc(OC)c3OC)c3ccccc3n2)cc1OC	49	25	3	7	5	1	·
Cc1ccc(-c2csc3nc4c5ccccc5c(NCCCN(C)C)nn4c(=O)c23)cc1	100*	10	78*	-7	7	35	50*	FLuc counter=64*
COc1cc(C(=O)NCCC(=O)NC2CCC(C)CC2)cc(OC)c1OC (stereo unspecified)	-35	3	-10	9	1	-6	·
COc1ccc(-n2ncc3c(NCc4ccc5c(c4)OCO5)ncnc32)cc1	59*	6	-26	-8	-4	-9	-31
CCOc1cc(/C=C/C(=O)c2ccc3c(c2)OCCO3)ccc1OCC(=O)N(C)C	55*	3	0	·	-41	-21	39	FLuc counter=51*
Cc1cc(N2CCCC2)nc2ccc(NC(=S)NCCCN3CCC(C)CC3)cc12	100*	-7	-1	2	9	60*	39	FLuc counter=49*
SMILES	Mdm2 MdmX PPI	SKKanGAS inh	Calb FLC	CSC inhib	Beta cell apopt	T cruzi inh	Mdm2 MdmX conf	others
C=CCOc1cccc(C(=O)Nc2ncn[nH]2)c1	-1	-5	-1	-9	-1	-7	·
CCn1c(SCC(=O)Nc2cc(C)on2)nc2sc3c(c2c1=O)CCCC3	76*	-1	12	-1	82*	-1	54*	FLuc counter=16
Cc1cc(-n2c(SCC(=O)Nc3ccc(F)c(F)c3)nc3n[nH]c(C)c3c2=N)ccc1Cl	94*	19	37	68	76*	16	71*	FLuc counter=42*
COc1cc(/C=C/C(C)=O)cc(OC)c1OC	-14	1	5	·	-16	-8	·
COC(=O)c1sccc1NC(=O)c1c(-c2ccccc2)noc1C	14	-5	-2	6	0	3	·
N#C/C(=C\c1c(Cl)cccc1Cl)c1nc2ccccc2o1	82*	2	-15	-26	9	16	36
COc1ccc(-c2nn(C)c(=O)c3ccccc23)cc1NS(C)(=O)=O	68*	0	2	16	-22	7	27
COc1cccc(C(=O)Nc2nnc(SCC(=O)Nc3ccc(NC(C)=O)cc3)s2)c1	-12	39	9	-9	-2	-13	·
Cc1cc(=O)oc2cc(OCc3ccc(C(=O)OCC(=O)NC4CCS(=O)(=O)C4)cc3)ccc12 (stereo unspecified)	51*	-1	8	-6	-3	-1	15
Cc1cccc(OCc2nnc(SCC(=O)Nc3cccc(C(=O)N4CCOCC4)c3)o2)c1C	20	-6	-14	-9	-1	-1	·
COC(=O)NNC(=O)c1ccc(Cl)cc1Cl	-29	-6	-5	-8	2	-18	·
COc1ccc(/C=N/NC(=O)c2nc(-c3ccccc3)cc(-c3ccccc3)n2)cc1O	56*	36	-3	·	15	32	33	FLuc counter=121*
Cc1ccc(C)c(NC(=O)CSc2ccc(-c3cccs3)nn2)c1	3	-1	-2	-4	0	3	·

Screening results from PubChem.
